Screens deposited in PubChem by several laboratories.
TNAP inh noacc: blocks human TNAP activity with no phosphate acceptor present; inhibition, % at 20 µM; purified TNAP, CDP-star luminescence, 30 min; 0.26% of 200,000 active; P05186;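 active means tissue-nonspecific alkaline phosphatase inhibition above about 50% at 20 µM in the single-dose screen, limit read from the data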
Target sequence (P05186 whole entry, looked up): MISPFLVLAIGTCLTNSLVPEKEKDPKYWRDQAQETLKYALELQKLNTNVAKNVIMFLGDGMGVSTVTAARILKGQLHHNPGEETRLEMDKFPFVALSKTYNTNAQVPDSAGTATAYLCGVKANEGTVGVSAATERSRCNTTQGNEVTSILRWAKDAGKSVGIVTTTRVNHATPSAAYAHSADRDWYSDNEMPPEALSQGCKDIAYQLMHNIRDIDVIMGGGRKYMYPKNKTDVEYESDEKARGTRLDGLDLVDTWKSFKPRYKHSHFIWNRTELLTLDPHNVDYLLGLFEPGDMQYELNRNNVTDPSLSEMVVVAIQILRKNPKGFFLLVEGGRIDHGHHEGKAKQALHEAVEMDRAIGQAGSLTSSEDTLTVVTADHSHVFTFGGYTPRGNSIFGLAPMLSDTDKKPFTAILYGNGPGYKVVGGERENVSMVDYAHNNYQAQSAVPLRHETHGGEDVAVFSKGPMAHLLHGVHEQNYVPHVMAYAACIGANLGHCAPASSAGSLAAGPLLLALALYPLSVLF
TNAP inh hiacc: inhibitors of human TNAP at high phosphate acceptor concentration. inhibition, % at 20 µM. 0.03% of 200,000 active. P05186. purified TNAP, CDP-star luminescence, 1 M DEA;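 active means over 50% inhibition of tissue-nonspecific alkaline phosphatase at 20 µM in the single-dose screen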
PTEN del growth: growth suppressors of cells with PTEN tumor suppressor deletion | HCT116 PTEN-null viability, CellTiter-Glo, 60 h; stronger effect = lower value | viability, % at 10 µM | AID 827 | 1.2% of 140,000 active;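 active means viability at or below a set limit, 4 SD under the median of all tested compounds, cut at about 3.7% in these data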;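 further: PTEN knockout HCT116 line with beta catenin targeted HCT116 as companion control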
bCat KO growth: beta-catenin-lacking colon tumor cell growth suppression. HCT116 beta-catenin knockout viability, CellTiter-Glo, 60 h; stronger effect = lower value. AID 818. viability, % at 10 µM. 1.5% of 140,000 active;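 active means viability at or under a set limit, the compound median less 4 SD, cut at about 6% in these data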
TNAP act hi DEA: increases human TNAP activity under high phosphate acceptor concentration; P05186; purified TNAP, CDP-star luminescence, 1 M DEA, 30 min; stronger effect = higher value; 0 = EDTA background, 1 = DMSO-only activity; activation factor at 20 µM; 200,000 tested, under 10 active; AID 1136;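 active means activation factor at least 2 at 20 µM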
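Measured by: Luminescent substrate turnover signal | Test system: Human TNAP | Input: TNAP 1/800 final | Dosing: 20 µM single point | Schedule: 30 min, room temperature | Controls: EDTA wells as negative control, DMSO wells as positive control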
L major viab: reduces viability of Leishmania major promastigotes; resazurin fluorescence viability; inhibition, % at 10 µM; 9% of 200,000 active; in the data active means inhibition above about 50%;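 further: promastigotes grown with compound for 44 hours at 28 °C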
Large screens that a line does not name were inactive. Rows were chosen to be rich in hits. Some 9.6% of all compounds tested hit in one or more screens of this group.

CN1CCc2nc3sc(C(=O)C45CC6CC(CC(C6)C4)C5)c(N)c3cc2C1	PTEN del growth 0.6, bCat KO growth 3.5, L major viab 95.8
CCCn1c(NC(=O)C2CCN(S(=O)(=O)c3cccs3)CC2)nc2ccccc21	L major viab 97
COc1ccc(-c2cc(C3CCN(Cc4ccc([N+](=O)[O-])cc4)CC3)[nH]n2)cc1	L major viab 56.2 (no result: PTEN del growth, bCat KO growth)
C=CCNC(=O)c1onc(CSc2cccc(OC)c2)c1C(=O)O	none
CCc1ccccc1NC(=S)N(CCN1CCOCC1)Cc1ccccc1F	none (no result: PTEN del growth, bCat KO growth)
CCn1c(SCC(=O)Nc2ccc(-c3nc4ccc(C)cc4s3)cc2)nnc1-c1ccccc1	none
COc1cc(C)ccc1OCCOc1c(Cl)cc(Cl)cc1Cl	none
COc1ccc(-c2cc(N3C(=O)Nc4ccccc4N3O)n[nH]2)cc1	TNAP inh noacc 75
CN(C)S(=O)(=O)c1cccc(NC(=O)Cc2ccc(Cl)cc2)c1	L major viab 67
O=C(NCCCN1CCOCC1)c1cccc(S(=O)(=O)N2CCc3ccccc3C2)c1	none (no result: PTEN del growth, bCat KO growth)
COc1ccccc1NC(=O)Cn1c(=O)n(-c2ccccc2)c(=O)c2oc3ccccc3c21	none
Cc1ccc2c(c1)C(c1ccccc1)N(C(=O)c1ccc(Br)o1)CC(=O)N2 (stereo unspecified)	L major viab 95
Cc1ccc(Nc2nc(NCCCN3CCOCC3)nc(N)c2[N+](=O)[O-])cc1	L major viab 51
O=C(Nc1nc2ccccc2s1)c1cc(-c2ccccc2)nn1-c1ccccc1	L major viab 93
CS(=O)(=O)NN1C(=O)c2ccccc2NC1c1c[nH]c2ccccc12 (stereo unspecified)	none
O=C(Cn1cnc2c(nnn2-c2ccc(F)cc2)c1=O)NCC1CCCO1 (stereo unspecified)	none
OC(CN1CCCCC1)CN1CCCCC1	none
C=CCCC(=O)Nc1nc(C)c(-c2csc(Nc3ccccc3OC)n2)s1	L major viab 70
O=C(NCCCO)c1cc([N+](=O)[O-])cc2c1C=Cc1ccccc1O2	L major viab 96.5 (no result: PTEN del growth, bCat KO growth)
Cc1ccc(OCc2nnc(SCc3ccc(C#N)cc3)n2-c2ccc(C)cc2)cc1	L major viab 99.7
Cc1nn(C)c(Cl)c1CN1CCN(CC(C)C)C(CCO)C1 (stereo unspecified)	none (no result: PTEN del growth, bCat KO growth)
CCC(C)C(NC(=O)c1ccccc1NC(=O)c1ccccc1)C(=O)N1CCOCC1 (stereo unspecified)	L major viab 53
CCO[C@@H]1OC(C(=O)O)=C[C@H](C2CC2)[C@H]1CCCO	none (no result: PTEN del growth, bCat KO growth)
CCOc1ccc(C(=O)N/N=C/c2ccc(-c3ccc(S(=O)(=O)Nc4ncccn4)cc3)o2)cc1	none
COc1ccc(/C=N/NC(=S)Nc2cc(S(=O)(=O)N3CCOCC3)ccc2N2CCOCC2)cc1O	L major viab 100.1
Cc1csc(NC(=O)C2CCN(S(=O)(=O)c3cccs3)CC2)n1	none (no result: PTEN del growth, bCat KO growth)
CNC(=S)N1CCN(c2ccc(Cl)c(Cl)c2)CC1	none (no result: PTEN del growth, bCat KO growth)
COc1ccc2nc(SCC(=O)N(C)C3CCCCC3)c(C#N)cc2c1	none
CCN1C(=O)C(CC(=O)Nc2ccc(OC)cc2)N(CCCN2CCN(c3ccc(OC)cc3)CC2)C1=S (stereo unspecified)	L major viab 72 (no result: PTEN del growth, bCat KO growth)
O=C(Nc1ccccc1)C1=C[C@H](C2CC2)C[C@H](OCCCCO)O1	none (no result: PTEN del growth, bCat KO growth)
Brc1cccc(OCCOCCn2ccnc2)c1	L major viab 98.6
Cc1cccc2sc(NC(=O)C3CCCN(S(=O)(=O)c4cccc5nonc45)C3)nc12 (stereo unspecified)	none
Cc1ccc(NC(=S)NCc2ccccc2)cc1S(=O)(=O)N1CCCCC1	none (no result: PTEN del growth, bCat KO growth)
CCc1ccc(C2CC(=O)N(c3ccc(F)cc3)C3=C2C(=O)OC3)cc1 (stereo unspecified)	none (no result: PTEN del growth, bCat KO growth)
Cc1ccc(CCN=c2c([N+](=O)[O-])nn(-c3ccccc3)n2O)cc1	none (no result: PTEN del growth, bCat KO growth)
c1ccc(-c2ccc(OCCCNC3CCCC3)cc2)cc1	L major viab 100 (no result: PTEN del growth, bCat KO growth)
COCc1cc(C)nc(OC)c1C(N)=O	none (no result: PTEN del growth, bCat KO growth)
CCOC(=O)C1(Cc2ccccc2)CCN(Cc2cnn(CC)c2)CC1	none (no result: PTEN del growth, bCat KO growth)
N=C(N)SCc1ccccn1	TNAP inh noacc 51
COc1ccc(CNc2nc(NCc3ccc(OC)c(OC)c3)n(C(=O)c3cccs3)n2)cc1OC	L major viab 97
CCOC(=O)N1CCN(CC(O)COC2CC(C)CC(C)(C)C2)CC1 (stereo unspecified)	L major viab 92.6 (no result: PTEN del growth)
CCOC(=O)N1CCC(N(CCN(C)C)C(=S)Nc2cc(C)cc(C)c2)CC1	none
CC(C)(C)c1ccc(C(=O)NC(=S)Nc2sc3c(c2C#N)CCC3)cc1	none
CCOc1ccc(/C=C/C(O)=C2/C(=O)NC3(C)CC2c2ccccc2O3)cc1OC (stereo unspecified)	none (no result: PTEN del growth, bCat KO growth)
Cc1nn(C)c(C)c1S(=O)(=O)N(CC(=O)Nc1ccc2c(c1)OCO2)c1ccc(C(C)C)cc1	L major viab 50.1
CC(C)(C)c1ccccc1OCC(=O)Nc1ncn[nH]1	none
CCOc1ccc(NC(=S)Nc2cc(C)[nH]n2)cc1	none (no result: PTEN del growth, bCat KO growth)
CCOP(=O)(O)c1cccc(OCCOCCOc2cccc(P(=O)(O)OCC)c2)c1	none (no result: PTEN del growth, bCat KO growth)
Cc1ccc(CNC(=O)CSc2nc3[nH]ncc3c(=O)[nH]2)cc1	none
O=c1[nH]c(=O)n(-c2ccccc2)c2c1C(C(F)(F)F)(C(F)(F)F)N=C(CCC1CCCCC1)N2	L major viab 55
O=C(NCC1(N2CCOCC2)CCCCC1)c1ccc(Cl)c(S(=O)(=O)NCc2ccco2)c1	L major viab 93
CC(=O)Nc1nc(CCN2C(=O)c3ccccc3C2=O)cs1	none (no result: PTEN del growth, bCat KO growth)
CCN(Cc1ccccc1)C(=O)COC(=O)c1cc(Cl)nc(Cl)c1	none (no result: PTEN del growth, bCat KO growth)
COc1ccccc1C(=O)/C=C/c1ccc(N2CCCCC2)c([N+](=O)[O-])c1	PTEN del growth 1.4, bCat KO growth 1.5, L major viab 98.3
Cc1ccc(-n2cc(C(=O)c3ccc(N4CCN(C)CC4)cc3)nn2)cc1Cl	L major viab 100.5 (no result: PTEN del growth, bCat KO growth)
O=C(/C=C/c1ccccc1[N+](=O)[O-])Nc1cccnc1	none
O=C(NCCc1ccccc1)C(c1cccs1)N(C(=O)CCl)c1ccc(Cl)cc1 (stereo unspecified)	PTEN del growth 0.8, bCat KO growth 1.1, L major viab 101
OCCNc1nc(Nc2ccc(Br)cc2)nc2ccccc12	L major viab 100.5 (no result: PTEN del growth, bCat KO growth)
CCOc1cccc(OCCCCn2ccnc2)c1	L major viab 86.9
COc1cccc(C(=O)N/N=C(/c2ccccc2)c2ccccn2)c1	PTEN del growth 1.9, bCat KO growth 5.0, L major viab 100
COc1cccc(-n2nnnc2SCC(=O)Nc2ccc(C(C)=O)cc2)c1	none
Cc1ccc(S(=O)(=O)NNC(=O)c2sc3nc(C)cc(C)c3c2-n2cccc2)cc1	none
CCOC(=O)c1cnc2ccccc2c1Nc1ccc(C(=O)O)cc1	none (no result: PTEN del growth, bCat KO growth)
Cc1cccc(C(=O)N[C@H](C(=O)Nc2nccs2)C(C)C)c1	none
Fc1cccc(NC(=S)NCCN2CCOCC2)c1	L major viab 67
O=C(COC(=O)c1cccc(F)c1)Nc1cccnc1Cl	none (no result: PTEN del growth, bCat KO growth)
COC(=O)c1c(O)cc(C(C)(C)C)n(-c2ccc(F)cc2)c1=O	L major viab 63
